# Measured values taken from ChEMBL document CHEMBL1799956, “Convergent synthesis and biological evaluation of 2-amino-4-(3',4',5'-trimethoxyphenyl)-5-aryl thiazoles as microtubule targeting agents” (J Med Chem, 2011).
# How the values were obtained:
# [1] = test system: A549; assay: Antiproliferative activity against human A549 cells assessed as growth inhibition after 72 hrs by MTT assay; type: functional, cell-based; details: A549, 72 h
# [2] = test system: HeLa; assay: Antiproliferative activity against human HeLa cells assessed as growth inhibition after 72 hrs by MTT assay; type: functional, cell-based
# [3] = test system: HL-60; assay: Antiproliferative activity against human HL60 cells assessed as growth inhibition after 72 hrs by MTT assay; type: functional, cell-based; details: HL-60, 72 h
# [4] = test system: Jurkat; assay: Antiproliferative activity against human Jurkat cells assessed as growth inhibition after 72 hrs by MTT assay; type: functional, cell-based
# [5] = test system: K562; assay: Antiproliferative activity against human K562 cells assessed as growth inhibition after 72 hrs by MTT assay; type: functional, cell-based; details: K562, 72 h
# [6] = test system: MCF7; assay: Antiproliferative activity against human MCF7 cells assessed as growth inhibition after 72 hrs by MTT assay; type: functional, cell-based; details: MCF7, 72 h
# [7] = test system: HT-29; assay: Antiproliferative activity against human HT-29 cells assessed as growth inhibition after 72 hrs by MTT assay; type: functional, cell-based; details: HT-29, 72 h
# [8] = Inhibition of bovine brain tubulin polymerization after 20 mins by turbidimetric analysis; set-up: species or system Bos taurus
# Procedure, shortened: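 Purified tubulin at 10 μM was used for the assembly (polymerization) inhibition assay. IC50 is the concentration inhibiting assembly.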
# [9] = species on record: Bos taurus; assay: Displacement of [3H]colchicine from bovine brain tubulin at 5 uM
# Procedure, shortened: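 [3H]colchicine binding inhibition with tubulin at 1 μM, [3H]colchicine at 5 μM and test compound at 5 μM.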
# [10] = test system: LoVo; assay: Antiproliferative activity against human LoVo cells assessed as growth inhibition after 72 hrs by MTT assay; type: functional, cell-based
# [11] = test system: LoVo; assay: Antiproliferative activity against human doxorubicin-resistant LoVo cells overexpressing P-gp assessed as growth inhibition after 72 hrs by MTT assay; type: functional, cell-based
# [12] = test system: CCRF-CEM; assay: Antiproliferative activity against human CEM cells assessed as growth inhibition after 72 hrs by MTT assay; type: functional, cell-based
# [13] = Antiproliferative activity against human vinblastine-resistant CEM/VBL100 cells overexpressing P-gp assessed as growth inhibition after 72 hrs by MTT assay; type: functional, cell-based; details: CEM/VBL100, 72 h
# [14] = Antiproliferative activity against human taxol-resistant A549-T12 cells assessed as growth inhibition after 72 hrs by MTT assay; type: functional, cell-based; details: A549, 72 h
# [15] = test system: LoVo; assay: Fold resistance, ratio of IC50 for human doxorubicin-resistant LoVo cells overexpressing P-gp to IC50 for human LoVo cells; type: functional
# Procedure, shortened: (§1)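 Fold resistance taken as the ratio of IC50 in the resistant line to IC50 in the parental line, each IC50 from dose-response curves of at least three independent experiments.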
# [16] = test system: CCRF-CEM; assay: Fold resistance, ratio of IC50 for human vinblastine-resistant CEM/VBL100 cells overexpressing P-gp to IC50 for human CEM cells; type: functional; procedure, shortened: as §1
# [17] = test system: A549; assay: Fold resistance, ratio of IC50 for human taxol-resistant A549-T12 cells to IC50 for human A549 cells; type: functional
# [18] = species on record: Bos taurus; assay: Ratio of combretastatin A-4 IC50 to compound IC50 for bovine brain tubulin
SMILES,IC50 [1] [nM],IC50 [2] [nM],IC50 [3] [nM],IC50 [4] [nM],IC50 [5] [nM],IC50 [6] [nM],IC50 [7] [nM],IC50 [8] [nM],inhibition [9] [%],IC50 [10] [nM],IC50 [12] [nM],Ratio IC50 [18],IC50 [11] [nM],IC50 [13] [nM],IC50 [14] [nM],Ratio IC50 [15],Ratio IC50 [16],Ratio IC50 [17]
COc1cc(-c2nc(N)sc2-c2ccc3ccccc3c2)cc(OC)c1OC,3.8,1.6,2.7,3.3,22.1,51.2,23.9,740,94,–,–,–,–,–,–,–,–,–
COc1ccc(-c2sc(N)nc2-c2cc(OC)c(OC)c(OC)c2)cc1OC,1800,249,301,319,829,1170,432,–,–,–,–,–,–,–,–,–,–,–
COc1cc(-c2nc(N)sc2-c2ccc(C(F)(F)F)cc2)cc(OC)c1OC,357,3.2,5.1,8.5,7.6,0.4,221,4000,25,–,–,–,–,–,–,–,–,–
COc1ccc(-c2sc(N)nc2-c2cc(OC)c(OC)c(OC)c2)cc1Cl,37.7,1.6,2.8,2.9,36.1,27.3,12.8,880,77,–,–,–,–,–,–,–,–,–
COc1cc(-c2nc(N)sc2-c2ccccc2)cc(OC)c1OC,9600,3090,3640,3830,8500,> 10000,7920,–,–,–,–,–,–,–,–,–,–,–
COc1ccc(-c2sc(N)nc2-c2cc(OC)c(OC)c(OC)c2)cc1,20.2,2.3,3.2,2.1,5.1,60.9,11.7,1100,79,3.1,7.7,–,0.8,1.2,11.4,0.25,0.1,0.6
CC(=O)O[C@H]1C(=O)[C@@]2(C)[C@H]([C@H](OC(=O)c3ccccc3)[C@]3(O)C[C@H](OC(=O)[C@H](O)[C@@H](NC(=O)c4ccccc4)c4ccccc4)C(C)=C1C3(C)C)[C@]1(OC(C)=O)CO[C@@H]1C[C@@H]2O [PACLITAXEL],7.2,–,–,–,–,–,–,–,–,–,–,–,–,–,75.2,–,–,10.4
CCc1ccc(-c2sc(N)nc2-c2cc(OC)c(OC)c(OC)c2)cc1,238,1,1.1,4.1,49.7,117,54.1,1100,73,–,–,–,–,–,–,–,–,–

# More lines, main results first:
IC50 [1] [nM],IC50 [2] [nM],IC50 [3] [nM],IC50 [4] [nM],IC50 [5] [nM],IC50 [6] [nM],IC50 [7] [nM],IC50 [8] [nM],inhibition [9] [%],IC50 [10] [nM],IC50 [12] [nM],Ratio IC50 [18],SMILES,IC50 [11] [nM],IC50 [13] [nM],IC50 [14] [nM],Ratio IC50 [15],Ratio IC50 [16],Ratio IC50 [17]
11.2,0.91,0.27,0.06,8.8,14.1,15.6,890,87,2,1.4,–,CCOc1ccc(-c2sc(N)nc2-c2cc(OC)c(OC)c(OC)c2)cc1Cl,1.7,0.7,8.5,0.9,0.5,0.8
3.1,2,6.1,7.3,6,18.6,5.7,1200,81,–,–,–,COc1ccc(-c2sc(N)nc2-c2cc(OC)c(OC)c(OC)c2)cc1F,–,–,–,–,–,–
2370,209,118,48.4,728,476,239,–,–,–,–,–,COc1cccc(-c2sc(N)nc2-c2cc(OC)c(OC)c(OC)c2)c1,–,–,–,–,–,–
–,–,–,–,–,–,–,–,–,120,–,–,COc1cccc2c1C(=O)c1c(O)c3c(c(O)c1C2=O)C[C@@](O)(C(=O)CO)C[C@@H]3O[C@H]1C[C@H](N)[C@H](O)[C@H](C)O1 [DOXORUBICIN],–,–,–,109.6,–,–
305,2.6,4,21.5,67.6,58.7,24,1100,72,–,–,–,COc1ccc(-c2sc(N)nc2-c2cc(OC)c(OC)c(OC)c2)cc1C,–,–,–,–,–,–
6320,3860,8660,4690,9030,> 10000,> 10000,–,–,–,–,–,COc1cc(-c2nc(N)sc2-c2cccc3ccccc23)cc(OC)c1OC,–,–,–,–,–,–
42.8,0.73,3.9,3.9,58.7,280,12.4,440,88,–,–,3,COc1cc(-c2nc(N)sc2-c2ccc(C)cc2)cc(OC)c1OC,–,–,–,–,–,–
16,2.8,0.9,0.6,19.6,47,19.1,2000,86,–,–,–,COc1cc(-c2nc(N)sc2-c2cc3ccccc3s2)cc(OC)c1OC,–,–,–,–,–,–
–,–,–,–,–,–,–,–,–,–,4.1,–,CC[C@]1(O)C[C@@H]2CN(CCc3c([nH]c4ccccc34)[C@@](C(=O)OC)(c3cc4c(cc3OC)N(C)[C@H]3[C@@](O)(C(=O)OC)[C@H](OC(C)=O)[C@]5(CC)C=CCN6CC[C@]43[C@@H]65)C2)C1 [VINBLASTINE],–,230,–,–,56.1,–
